According to ChEMBL document CHEMBL1142131, “Effect of anaerobic growth on quinolone lethality with Escherichia coli” (2007):
Converted amounts (≈) assume the structure as drawn. The source made the active and inactive calls. No cut-off for these calls is given here.

Key:
[1] = system: Escherichia coli; assay: Bacteriostatic activity against Escherichia coli DM4100 in aerobic condition; assay type: functional
Outline: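 MIC from 10^4 to 10^5 cells/ml in liquid medium with serial twofold quinolone dilutions. Incubated at 37°C with shaking, 2-ml cultures, aerobic.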

[2] = system: Escherichia coli; assay: Bacteriostatic activity against Escherichia coli DM4100 in anaerobic condition; assay type: functional
Outline: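 MIC from 10^4 to 10^5 cells/ml in liquid medium with serial twofold quinolone dilutions. Incubated at 37°C in sealed tubes after 20 min flushing with anaerobic gas (85% N2, 10% H2, 5% CO2).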

[3] = system: Escherichia coli; assay: Bactericidal activity against Escherichia coli DM4100 in aerobic condition; assay type: functional, organism-based
Outline: (§1)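 Mid-log cells grown aerobically at 37°C in liquid medium, split into 2-ml portions and given quinolone for 2 h with shaking in air. Chloramphenicol 20 µg/ml was added 10 min before quinolone for the chloramphenicol arm. Cells were diluted in ice-cold LB and plated on drug-free LB agar overnight at 37°C aerobically. Read-out is CFU relative to CFU at time of quinolone addition.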

[4] = system: Escherichia coli; assay: Bactericidal activity against Escherichia coli DM4100 in anaerobic condition; assay type: functional, organism-based
Outline: (§2)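 Mid-log aerobic cultures at 37°C were split into 2-ml portions in sealed tubes flushed with anaerobic gas (85% N2, 10% H2, 5% CO2). After 20 min, anaerobic quinolone solution was added and incubation continued 2 h under gas flow. Cells were diluted in ice-cold LB, plated aerobically on drug-free LB agar overnight at 37°C. Survival is CFU relative to CFU at drug addition.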

[5] = system: Escherichia coli; assay: Bactericidal activity against Escherichia coli DM4100 in the presence of chloramphenicol; assay type: functional, organism-based
Outline: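 Aerobically growing mid-log cells at 37°C received chloramphenicol to 20 µg/ml 10 min before the quinolone. Treatment ran 2 h. Cells were diluted in ice-cold LB and plated aerobically on drug-free LB agar overnight at 37°C. Survival is CFU relative to CFU at quinolone addition. Replicate experiments were run.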

[6] = system: Escherichia coli; assay: Bactericidal activity in Escherichia coli KD1373 containing parC resistance mutation in aerobic condition; assay type: functional, organism-based; outline: as §1
[7] = system: Escherichia coli; assay: Bactericidal activity in Escherichia coli KD1373 containing parC resistance mutation in anaerobic condition; assay type: functional, organism-based; outline: as §2
[8] = system: Escherichia coli; assay: Bactericidal activity in Escherichia coli KD1373 containing parC resistance mutation in presence of chloramphenicol; assay type: functional, organism-based; outline: as §1
[9] = system: Escherichia coli; assay: Bactericidal activity in Escherichia coli KD2329 with gyrA-par C resistant mutation; assay type: functional, organism-based; outline: as §1
[10] = system: Escherichia coli; assay: Bactericidal activity against Escherichia coli DM4100 in saline; assay type: functional, organism-based
[11] = system: Escherichia coli; assay: Chromosome fragmentation in Escherichia coli DM4100 assessed as reduced lysate viscosity at 50 ug/ml after 2 hrs in aerobic condition; assay type: functional, organism-based
Outline: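 Exponential aerobic cells were treated 2 h with drug, then gently lysed with lysozyme and nonionic detergents at 20°C for 2–3 min. Lysate twofold dilutions received pancreatic RNase 20 µg/ml, were heated at 80°C for 2 min, chilled on ice and brought to 20°C. Viscosity was measured by capillary viscometry.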

[12] = system: Escherichia coli; assay: Bactericidal activity in Escherichia coli KD1373 containing parC mutation in anerobic condition; assay type: functional, organism-based; outline: as §2
[13] = system: Escherichia coli; assay: Bactericidal activity in Escherichia coli KD2750 containing gyrA resistant mutation in anerobic condition; assay type: functional, organism-based; outline: as §2
[14] = system: Escherichia coli; assay: Bactericidal activity in Escherichia coli KD2329 containing gyrA-parC mutation; assay type: functional, organism-based; outline: as §1

`CCN1CCN(c2c(F)cc3c(=O)c(C(=O)O)cn(C4CC4)c3c2OC)CC1` was tested, and the MIC [1] was 0.08 µg/mL (≈ 0.205 µM), the MIC [2] was 0.08 µg/mL (≈ 0.205 µM) and the Activity [3] was “Active”. For the same molecule, the Activity [4] was “Active”, the Activity [5] was “Active” and the Activity [6] was “Active”. The Activity [7] was “Active”, the Activity [8] was “Active” and the Activity [9] was “inactive”.
In the case of `O=C(O)c1cn(C2CC2)c2cc(N3CCNCC3)c(F)cc2c1=O`, the Activity [3] is reported as “Active”, the Activity [10] is reported as “Active” and the Activity [4] is reported as “Active”. For the same molecule, the Activity [5] was “Active”.
For `CCn1cc(C(=O)O)c(=O)c2ccc(C)nc21` [NALIDIXIC ACID], the MIC [1] was 5 µg/mL (≈ 21.5 µM), the MIC [2] was 5 µg/mL (≈ 21.5 µM) and the Activity [3] was “Active”. The Activity [10] was “inactive”, the Activity [4] was “inactive” and the Activity [5] was “inactive”. For the same molecule, the Activity [11] was “Active”.
With `CCn1cc(C(=O)O)c(=O)c2cc(F)c(N3CCNCC3)cc21` [NORFLOXACIN] the MIC [1] was 0.075 µg/mL (≈ 0.235 µM), the MIC [2] was 0.075 µg/mL (≈ 0.235 µM) and the Activity [3] was “Active”. For the same molecule, the Activity [10] was “Active”, the Activity [4] was “Active” and the Activity [5] was “inactive”. The Activity [12] was “Active”, the Activity [13] was “Active” and the Activity [14] was “inactive”.
